pEC50, pIC50: −log10 of the molar value.
Experiments:
[1] = Inhibition of Plasmodium berghei DHODH expressed in Escherichia coli DH5alpha using 2,6-dichoroindophenol substrate by spectrophotometric analysis
[2] = target: T1, Dihydroorotate dehydrogenase (Plasmodium falciparum, UniProt Q54A96); test: Inhibition of Plasmodium falciparum DHODH expressed in Escherichia coli DH5alpha using 2,6-dichoroindophenol substrate by spectrophotometric analysis
T1 sequence (Q54A96 whole entry): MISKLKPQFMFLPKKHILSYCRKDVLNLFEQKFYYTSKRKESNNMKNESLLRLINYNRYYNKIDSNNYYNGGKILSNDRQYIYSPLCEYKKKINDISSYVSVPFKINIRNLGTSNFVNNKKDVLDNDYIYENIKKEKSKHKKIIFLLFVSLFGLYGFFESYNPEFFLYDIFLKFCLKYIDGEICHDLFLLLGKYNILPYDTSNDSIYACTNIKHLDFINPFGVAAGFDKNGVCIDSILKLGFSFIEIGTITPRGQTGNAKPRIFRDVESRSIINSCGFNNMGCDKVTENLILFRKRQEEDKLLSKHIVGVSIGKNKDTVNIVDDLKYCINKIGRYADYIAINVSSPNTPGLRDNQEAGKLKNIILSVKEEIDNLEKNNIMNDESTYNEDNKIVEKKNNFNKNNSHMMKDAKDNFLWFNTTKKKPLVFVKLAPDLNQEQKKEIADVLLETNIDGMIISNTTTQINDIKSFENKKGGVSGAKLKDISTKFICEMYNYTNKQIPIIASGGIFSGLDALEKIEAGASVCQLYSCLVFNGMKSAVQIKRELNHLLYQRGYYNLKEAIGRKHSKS
Summary of the method: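 Recombinant purified enzyme; colorimetric steady-state assay following DCIP (120 micromolar) reduction at 600 nm, coupled to CoQ_D reoxidation. Started with enzyme (5–10 nM final), 20 °C. IC50 fitted across inhibitor concentrations, triplicate points each.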

[3] = system: Plasmodium falciparum; test: Antiplasmodial activity against Plasmodium falciparum 3D7 infected in human erythrocytes assessed as inhibition of [3H]hypoxanthine incorporation after 48 hrs; type: functional, organism-based
Summary of the method: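 Clone 3D7 grown in RPMI-1640 with 20% human type A+ plasma and 2% (w/v) red blood cells. Proliferation measured by standard [3H]-hypoxanthine uptake in infected erythrocytes.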

[4] = target: Dihydroorotate dehydrogenase (quinone), mitochondrial (Homo sapiens, UniProt Q02127); test: Inhibition of human DHODH expressed in Escherichia coli BL21(DE3) using 2,6-dichoroindophenol substrate by spectrophotometric analysis
Sequence of Dihydroorotate dehydrogenase (quinone), mitochondrial (Q02127 whole entry): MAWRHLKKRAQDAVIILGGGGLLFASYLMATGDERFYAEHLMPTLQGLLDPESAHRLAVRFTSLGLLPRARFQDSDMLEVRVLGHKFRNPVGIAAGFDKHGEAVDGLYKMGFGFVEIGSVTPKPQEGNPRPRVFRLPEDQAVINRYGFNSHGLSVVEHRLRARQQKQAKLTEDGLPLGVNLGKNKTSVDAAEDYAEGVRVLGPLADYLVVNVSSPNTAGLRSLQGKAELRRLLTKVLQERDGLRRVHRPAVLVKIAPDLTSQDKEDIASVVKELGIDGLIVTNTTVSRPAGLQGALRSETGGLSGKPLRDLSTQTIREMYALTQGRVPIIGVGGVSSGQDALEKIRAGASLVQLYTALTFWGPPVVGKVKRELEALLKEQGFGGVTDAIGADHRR

[5] = Drug metabolism in mouse liver microsomes by LC/MS analysis; type: ADME, Microsome
Summary of the method: (§1)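 Compound at 1 μM incubated at 37°C with pooled human or mouse liver microsomes (0.4 mg/mL protein). Reaction started with NADPH-regenerating system (1 mg/mL NADP, 1 mg/mL glucose-6-phosphate, 1 U/mL G6PDH, 0.67 mg/mL MgCl2) and quenched at time points with ice-cold acetonitrile. Parent loss tracked by LC/MS against a microsomal-matrix calibration curve. First-order depletion rate constant came from an exponential decay fit.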

[6] = system: Liver; test: Intrinsic clearance in mouse liver microsomes assessed per mg of protein at 1 uM by LC/MS analysis; type: ADME, Microsome; summary of the method: as §1
[7] = system: Mus musculus; test: Toxicity in Swiss mouse assessed as adverse effects at 10 mg/kg, po; type: organism-based; set-up: dose 10 mg/kg, route oral; settings: in vivo
Summary of the method: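 Mice watched for adverse reactions after one oral 10 mg/kg dose, given as a suspension in aqueous carboxymethylcellulose/benzyl alcohol/Tween 80 vehicle.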

[8] = system: Plasmodium berghei; test: Antimalarial activity against erythrocytic stage of Plasmodium berghei NK65 infected in BALB/c mouse assessed as reduction in parasitemia at 50 mg/kg, po administered QD for 4 days starting 1 day post-infection measured 24 hrs post-last dose relative to vehicle-treated control; type: functional; set-up: scale not given: the % may be the effect or the level left
Summary of the method: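 Female BALB/c mice, 8–10 weeks old, infected IP with 2×10^7 infected erythrocytes (200 μL) 24 h before first dose; minimum 0.1% parasitemia confirmed before treatment. Oral dosing 1× daily for 4 consecutive days, vehicle or chloroquine (10 mg/kg oral, same schedule) as controls. Parasitemia from Wright-Giemsa-stained thin blood smears, tail-vein bleeds daily.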

[9] = system: Liver microsomes; test: Intrinsic clearance in human liver microsomes assessed per mg of protein at 1 uM by LC/MS analysis; type: ADME, Microsome; summary of the method: as §1
[10] = system: Liver microsomes; test: Drug metabolism in human liver microsomes by LC/MS analysis; type: ADME, Microsome; summary of the method: as §1
[11] = system: Liver microsomes; test: Half life in human liver microsomes at 1 uM by LC/MS analysis; type: ADME, Microsome; summary of the method: as §1
[12] = Plasma concentration in Swiss mouse at 10 mg/kg, po at 16 hrs; type: ADME, organism-based; set-up: dose 10 mg/kg, route oral
Summary of the method: (§2)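 Single 10 mg/kg oral gavage dose (0.1 mL) given as a suspension in 0.5% w/v Na carboxymethylcellulose, 0.5% v/v benzyl alcohol, 0.4% v/v Tween 80. Food and water ad libitum. One cardiac-puncture blood sample per mouse at 1, 2, 4, 7.5, 16 and 24 h. Heparinised plasma stored at –20°C, acetonitrile-precipitated and quantified by LC-MS against a plasma calibration curve; quantitation limit 0.003 μM.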

[13] = system: Liver; test: Half life in mouse liver microsomes at 1 uM by LC/MS analysis; type: ADME, Microsome; summary of the method: as §1
[14] = Cmax in Swiss mouse at 10 mg/kg, po; type: ADME, organism-based; set-up: dose 10 mg/kg, route oral; settings: in vivo; summary of the method: as §2
[15] = Plasma concentration in Swiss mouse at 10 mg/kg, po up to 4 hrs; type: ADME, organism-based; set-up: dose 10 mg/kg, route oral; summary of the method: as §2

Compound | pIC50 [1] | pIC50 [2] | pEC50 [3] | pIC50 [4] | other results
Cc1nc(Nc2ccc3cc4ccccc4cc3c2)c2nc[nH]c2n1 | < 5.00 | 5.32 | 5.49 |  | 
Cc1cc(NC(=O)c2ccc(C(F)(F)F)cc2)n2ncnc2n1 | < 4.00 | < 4.00 | < 4.30 | < 4.00 | 
Cc1nc(Nc2ccc3ccccc3c2)c2cn[nH]c2n1 |  | < 4.00 | < 4.90 |  | 
Cc1cc(Nc2ccc3ccccc3c2)c2nncn2n1 | < 4.30 | < 4.30 | < 5.30 |  | 
Cc1cc(Nc2ccc3ccccc3c2)n2nccc2n1 | 5.48 | 6.40 | 6.04 | < 4.00 | 
Cc1nc(Nc2n[nH]cc2C#N)c2nc[nH]c2n1 |  | < 4.00 | < 4.60 |  | 
Cc1cc(Nc2ccc3ccccc3c2)n2ccnc2n1 | 5.55 | 6.82 | 6.72 | < 4.00 | 
Cc1cc(NC(=O)c2ccccc2)n2ncnc2n1 | < 4.00 | < 4.00 | < 4.00 | < 4.00 | 
Cc1cc(Nc2ccc(C(F)(F)F)cc2)n2ccnc2n1 | 6.77 | 7.11 | 6.49 | < 4.00 | Drug metabolism [5]: Not Active; CLint [6]: 34 µL/min/mg; Activity [7]: Non-toxic; Activity [8]: 56%; CLint [9]: 4.7 µL/min/mg; Drug metabolism [10]: Not Active; t1/2 [11]: 6.13 h; concentration at 16 h [12]: < 3 nM; t1/2 [13]: 0.863 h; Cmax [14]: 3900 nM; concentration at 4 h [15]: > 1000 nM
Cc1nc(Nc2ccc3ccccc3c2)c2nc[nH]c2n1 | 4.96 | 6.36 | 5.66 | < 4.00 | 
Cc1cc(Nc2ccc3ccccc3c2)n2ncnc2c1 | 5.20 | 5.32 | 5.28 |  | 
Cc1nc(Nc2cnc3ccccc3c2)c2nc[nH]c2n1 |  | 4.57 | < 5.00 |  | 
Cc1nc(Nc2ccc3ncccc3c2)c2nc[nH]c2n1 |  | < 4.60 | 5.49 |  | 
